Measured values published in ChEMBL document CHEMBL4732032, “Discovery of novel JAK2 and EGFR inhibitors from a series of thiazole-based chalcone derivatives” (RSC Med Chem, 2021).

Experiments:
[1] = Antiproliferative activity against human HMC 1.1 cells harboring KIT V560G mutant assessed as inhibition of cell proliferation measured after 72 hrs by MTS assay; assay type: functional, cell-based; conditions: HMC-1.1, 72 h
[2] = Potency index, ratio of erlotinib IC50 to test compound IC50 human A549 cells expressing EGFR assessed as reduction in cell viability incubated for 72 hrs by MTT assay; assay type: functional
[3] = target: Tyrosine-protein kinase JAK2 (Homo sapiens, UniProt O60674); assay: Inhibition of recombinant human JAK2 JH1 domain expressed in baculovirus infected insect cells using poly-Glu-Tyr (51 to 68 residues) as substrate incubated for 1 hr in presence of ATP by ADP-Glo assay
Vero = assay: Cytotoxicity against African green monkey Vero cells assessed as reduction in cell viability incubated for 72 hrs by MTT assay; conditions: Chlorocebus sabaeus
A-431 = assay: Cytotoxicity against human A-431 cells expressing EGFR assessed as reduction in cell viability incubated for 72 hrs by MTT assay; assay type: functional, cell-based; conditions: A-431, 72 h
A549 = assay: Cytotoxicity against human A549 cells expressing EGFR assessed as reduction in cell viability incubated for 72 hrs by MTT assay; assay type: functional, cell-based; conditions: A549, 72 h
[4] = target: T1, Epidermal growth factor receptor (Homo sapiens, UniProt P00533); assay: Inhibition of human EGFR TK domain expressed in Escherichia coli BL21 (DE3) pLysS using poly-Glu-Tyr (51 to 68 residues) as substrate incubated for 1 hr by ADP-Glo assay
HEL 92.1.7 = assay: Cytotoxicity against human HEL 92.1.7 cells expressing JAK2 assessed as reduction in cell viability incubated for 72 hrs by presto blue reagent assay; assay type: functional, cell-based; conditions: HEL 92.1.7, 72 h
TF-1 = assay: Cytotoxicity against human TF-1 cells expressing JAK2 assessed as reduction in cell viability incubated for 72 hrs by presto blue reagent assay; assay type: functional, cell-based; conditions: TF-1, 72 h
[5] = Potency index, ratio of ruxolitinib IC50 to test compound IC50 for human HEL 92.1.7 cells expressing JAK2 assessed as reduction in cell viability incubated for 72 hrs by presto blue reagent assay; assay type: functional
[6] = target: T1, Epidermal growth factor receptor; assay: Inhibition of EGFR (unknown origin)
Procedure, shortened: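 ADP-Glo luminescent kinase assay in 40 mM Tris–HCl pH 7.5, 20 mM MgCl2, 0.1 mg/mL BSA. EGFR added at 1.25 ng/μL with inhibitor, then a mix of 5 μM ATP and 2.5 μM poly(Glu-Tyr); reaction run 1 h at room temperature. ADP-Glo reagent added for 40 min, then detection reagent for 30 min. Run in triplicate; % inhibition calculated against a no-inhibitor control.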

Chain of Tyrosine-protein kinase JAK2 (O60674 whole entry, the tested form may be a part): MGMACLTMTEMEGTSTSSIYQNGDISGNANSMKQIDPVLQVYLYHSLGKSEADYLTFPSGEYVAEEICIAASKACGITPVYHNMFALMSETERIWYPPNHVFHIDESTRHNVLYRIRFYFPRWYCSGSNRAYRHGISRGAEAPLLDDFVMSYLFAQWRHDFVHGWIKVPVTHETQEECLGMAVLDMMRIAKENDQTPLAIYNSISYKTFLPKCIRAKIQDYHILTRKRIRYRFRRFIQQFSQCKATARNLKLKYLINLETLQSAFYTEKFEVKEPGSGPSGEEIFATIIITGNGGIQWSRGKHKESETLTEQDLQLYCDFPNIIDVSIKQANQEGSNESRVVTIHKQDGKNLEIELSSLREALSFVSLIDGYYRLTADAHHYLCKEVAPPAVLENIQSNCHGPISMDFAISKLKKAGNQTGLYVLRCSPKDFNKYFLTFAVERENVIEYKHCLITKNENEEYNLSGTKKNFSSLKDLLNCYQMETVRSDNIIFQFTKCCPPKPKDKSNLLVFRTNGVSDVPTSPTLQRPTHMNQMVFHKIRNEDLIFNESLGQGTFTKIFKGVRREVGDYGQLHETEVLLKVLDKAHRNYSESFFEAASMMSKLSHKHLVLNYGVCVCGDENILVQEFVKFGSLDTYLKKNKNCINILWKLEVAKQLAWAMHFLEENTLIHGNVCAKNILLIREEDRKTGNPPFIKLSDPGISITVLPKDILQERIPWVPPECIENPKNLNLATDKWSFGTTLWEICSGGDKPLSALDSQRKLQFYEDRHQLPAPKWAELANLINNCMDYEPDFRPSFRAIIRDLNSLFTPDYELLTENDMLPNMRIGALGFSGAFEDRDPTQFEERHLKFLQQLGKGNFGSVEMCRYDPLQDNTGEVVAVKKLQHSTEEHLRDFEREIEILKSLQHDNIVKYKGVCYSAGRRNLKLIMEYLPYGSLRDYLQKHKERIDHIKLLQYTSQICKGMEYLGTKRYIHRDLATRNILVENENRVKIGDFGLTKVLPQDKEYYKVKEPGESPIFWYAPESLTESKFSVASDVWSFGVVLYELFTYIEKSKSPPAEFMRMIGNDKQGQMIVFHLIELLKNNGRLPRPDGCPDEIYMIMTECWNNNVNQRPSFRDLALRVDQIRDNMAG
T1 sequence (P00533 whole entry, the tested form may be a part): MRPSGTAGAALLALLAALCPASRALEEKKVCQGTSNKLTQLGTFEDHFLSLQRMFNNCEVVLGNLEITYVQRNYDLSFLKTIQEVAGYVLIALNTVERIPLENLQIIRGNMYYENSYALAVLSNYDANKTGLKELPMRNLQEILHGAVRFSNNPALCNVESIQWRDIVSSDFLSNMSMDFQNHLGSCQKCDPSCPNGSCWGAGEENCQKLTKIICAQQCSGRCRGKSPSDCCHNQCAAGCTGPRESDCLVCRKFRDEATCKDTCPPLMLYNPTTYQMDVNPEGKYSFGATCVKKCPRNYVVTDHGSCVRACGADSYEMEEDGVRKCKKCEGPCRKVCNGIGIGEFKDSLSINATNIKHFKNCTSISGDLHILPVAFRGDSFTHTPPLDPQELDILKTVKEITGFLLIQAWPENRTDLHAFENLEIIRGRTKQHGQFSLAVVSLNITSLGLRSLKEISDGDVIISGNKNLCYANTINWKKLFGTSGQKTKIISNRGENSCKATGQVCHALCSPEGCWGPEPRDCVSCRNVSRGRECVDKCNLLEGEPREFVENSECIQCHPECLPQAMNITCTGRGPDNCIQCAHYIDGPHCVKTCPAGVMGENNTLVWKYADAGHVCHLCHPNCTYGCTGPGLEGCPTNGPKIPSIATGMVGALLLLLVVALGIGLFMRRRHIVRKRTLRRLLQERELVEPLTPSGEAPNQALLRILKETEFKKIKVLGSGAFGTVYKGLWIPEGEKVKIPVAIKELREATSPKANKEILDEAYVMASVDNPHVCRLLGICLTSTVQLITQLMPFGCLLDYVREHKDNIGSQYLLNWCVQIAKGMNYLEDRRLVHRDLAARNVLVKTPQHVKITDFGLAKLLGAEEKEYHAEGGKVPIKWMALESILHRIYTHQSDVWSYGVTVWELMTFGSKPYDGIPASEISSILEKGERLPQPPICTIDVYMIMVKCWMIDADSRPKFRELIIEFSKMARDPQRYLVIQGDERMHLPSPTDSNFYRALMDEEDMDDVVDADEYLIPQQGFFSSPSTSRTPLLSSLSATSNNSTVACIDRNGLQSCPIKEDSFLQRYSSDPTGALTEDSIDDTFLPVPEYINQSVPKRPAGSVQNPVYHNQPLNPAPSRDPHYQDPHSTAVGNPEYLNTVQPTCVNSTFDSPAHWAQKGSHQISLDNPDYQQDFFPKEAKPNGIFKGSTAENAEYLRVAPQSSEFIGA

IC50 [3] [µM]	IC50 [4] [µM]	SMILES	IC50 (Vero) [µM]	IC50 (A-431) [µM]	IC50 (A549) [µM]	IC50 (HEL 92.1.7) [µM]	IC50 (TF-1) [µM]	Ratio IC50 [5]	further results
–	–	Cc1cn(-c2cc(NC(=O)c3ccc(Nc4nc(-c5cccnc5)cs4)c(C)c3)cc(C(F)(F)F)c2)cn1	–	–	–	–	–	–	IC50 [1]: 0.138 µM
0.0339	0.0337	CNc1nc(C)c(C(=O)/C=C/c2ccc(O)cc2)s1	> 100	8.04	16.3	–	–	–	Ratio IC50 [2]: 2
–	–	CNc1nc(C)c(C(=O)/C=C/c2cccs2)s1	> 100	28.5	62.1	–	–	–	–
0.0176	0.144	CNc1nc(C)c(C(=O)/C=C/c2ccsc2)s1	–	–	–	9.96	32	2	–
0.0203	0.256	CNc1nc(C)c(C(=O)/C=C/c2nccs2)s1	> 100	–	–	6.89	30.2	2	–
–	–	O=C(Cc1csc2nc3ccccc3n12)Nc1ccccc1O	–	–	–	–	–	–	IC50 [6]: 0.055 µM
